Assays:
Assay type in all cases: functional
Rattus norvegicus [1] = assay: Amount of insulin in obese Zucker rats after 2 weeks of treatment at a dose of 30 mg/kg/day
In short: (§1)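 Female obese Zucker rats [Crl:(Zuc)-faBR], 400–500 g, given daily oral gavage in 20% EtOH/80% PEG-200 for up to 14 days. After a 6-h fast, serum was collected pretreatment and at day 7 (orbital bleed) and day 14 (cardiac puncture) and stored at -80 °C. Insulin was measured by ELISA. Values are mean ± SEM.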

Rattus norvegicus [2] = assay: Amount of nonesterified fatty acids in obese Zucker rats at pre-treatment at a dose of 10 mg/kg/day
In short: (§2)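 Female Zucker fatty rats [Crl:(Zuc)-faBR], 10–12 weeks old (400–500 g), dosed once daily by oral gavage in 20% EtOH/80% PEG-200 for up to 14 days. After a 6-h fast, serum was taken pre-dose, at day 7 (orbital venous plexus, O2/CO2 anaesthesia) and at day 14 (cardiac puncture), stored at −80 °C, and assayed on a Hitachi 912 automatic analyzer. Mean ± SEM.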

Rattus norvegicus [3] = assay: Amount of nonesterified fatty acids in obese Zucker rats at pre-treatment at a dose of 0 mg/kg/day; in short: as §2
Rattus norvegicus [4] = assay: Amount of triglycerides in obese Zucker rats at pre-treatment at a dose of 30 mg/kg/day; in short: as §2
Rattus norvegicus [5] = assay: Amount of triglycerides in obese Zucker rats after 1 week of treatment at a dose of 3 mg/kg/day; in short: as §2
Rattus norvegicus [6] = assay: Amount of triglycerides in obese Zucker rats after 1 week of treatment at a dose of 100 mg/kg/day; in short: as §2
Rattus norvegicus [7] = assay: Amount of HDL-cholesterol in obese Zucker rats after 2 weeks of treatment at a dose of 3 mg/kg/day
In short: (§3)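 Female Zucker fatty rats [Crl:(Zuc)-faBR], 10–12 weeks old (400–500 g), dosed once daily by oral gavage in 20% EtOH/80% PEG-200 (dose volume 0.25% of body weight). Rats were fasted 6 h and bled before dosing and at day 7 (orbital plexus), and at day 14 (cardiac puncture). Serum cholesterol fractions came from Superose 6 gel-filtration lipoprotein profiles (% peak area × serum total cholesterol). Values are mean ± SEM.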

Rattus norvegicus [8] = assay: Amount of triglycerides in obese Zucker rats after 2 weeks of treatment at a dose of 30 mg/kg/day; in short: as §2
Rattus norvegicus [9] = assay: Amount of triglycerides in obese Zucker rats after 1 week of treatment at a dose of 0 mg/kg/day; in short: as §2
Rattus norvegicus [10] = assay: Amount of insulin in obese Zucker rats after 1 week of treatment at a dose of 0 mg/kg/day; in short: as §1
Rattus norvegicus [11] = assay: Amount of insulin in obese Zucker rats after 2 weeks of treatment at a dose of 0 mg/kg/day; in short: as §1
Rattus norvegicus [12] = assay: Percent decrease in nonesterified fatty acids in obese Zucker rats after 1 week of treatment at a dose of 100 mg/kg/day; design: scale not given: the % may be the effect or the level left
In short: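 Female Zucker fatty rats [Crl:(Zuc)-faBR], 10–12 weeks, 400–500 g, acclimated 7 days on chow. Compound or vehicle (20% EtOH/80% PEG-200) given by daily oral gavage for 2 weeks, 0–100 mg/kg/day. After a 6 h fast, blood was taken before dosing, at 1 wk and at 2 wk. Serum lipids, NEFA and insulin (ELISA) were measured; glucose by glucometer. HDL/non-HDL-C came from Superose 6 gel-filtration profiles. Values are % change from pretreatment, mean ± SEM.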

Rattus norvegicus [13] = assay: Amount of non-HDL-cholesterol in obese Zucker rats after 2 weeks of treatment at a dose of 0 mg/kg/day; in short: as §3
Rattus norvegicus [14] = assay: Amount of glucose in obese Zucker rats after 1 week of treatment at a dose of 3 mg/kg/day
In short: (§4)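 Female Zucker fatty rats [Crl:(Zuc)-faBR], 10–12 weeks old (400–500 g), gavaged daily with vehicle (20% EtOH/80% PEG-200, 0.25% of body weight) or compound. After a 6-h fast, blood glucose was read by glucometer from tail-prick blood of unanesthetized rats before dosing and after 1 and 2 weeks. Values are mean ± SEM.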

Rattus norvegicus [15] = assay: Amount of insulin in obese Zucker rats at pre-treatment at a dose of 100 mg/kg/day; in short: as §1
Rattus norvegicus [16] = assay: Amount of insulin in obese Zucker rats after 2 weeks of treatment at a dose of 3 mg/kg/day; in short: as §1
Rattus norvegicus [17] = assay: Amount of non-HDL-cholesterol in obese Zucker rats after 1 week of treatment at a dose of 0 mg/kg/day; in short: as §3
Rattus norvegicus [18] = assay: Amount of glucose in obese Zucker rats at pre-treatment at a dose of 10 mg/kg/day; in short: as §4
Rattus norvegicus [19] = assay: Amount of nonesterified fatty acids in obese Zucker rats after 1 week of treatment at a dose of 30 mg/kg/day; in short: as §2
Rattus norvegicus [20] = assay: Amount of HDL-cholesterol in obese Zucker rats after 2 weeks of treatment at a dose of 100 mg/kg/day; in short: as §3
Rattus norvegicus [21] = assay: Amount of non-HDL-cholesterol in obese Zucker rats after 1 week of treatment at a dose of 3 mg/kg/day; in short: as §3
Rattus norvegicus [22] = assay: Amount of HDL-cholesterol in obese Zucker rats after 2 weeks of treatment at a dose of 30 mg/kg/day; in short: as §3
Rattus norvegicus [23] = assay: Amount of glucose in obese Zucker rats after 1 week of treatment at a dose of 100 mg/kg/day; in short: as §4
Rattus norvegicus [24] = assay: Amount of glucose in obese Zucker rats after 1 week of treatment at a dose of 0 mg/kg/day; in short: as §4
Rattus norvegicus [25] = assay: Amount of glucose in obese Zucker rats at pre-treatment at a dose of 3 mg/kg/day; in short: as §4
Rattus norvegicus [26] = assay: Amount of insulin in obese Zucker rats after 1 week of treatment at a dose of 100 mg/kg/day; in short: as §1
Rattus norvegicus [27] = assay: Amount of HDL-cholesterol in obese Zucker rats at pre-treatment at a dose of 30 mg/kg/day; in short: as §3
Rattus norvegicus [28] = assay: Amount of nonesterified fatty acids in obese Zucker rats after 2 weeks of treatment at a dose of 0 mg/kg/day; in short: as §2
Rattus norvegicus [29] = assay: Amount of HDL-cholesterol in obese Zucker rats after 1 week of treatment at a dose of 0 mg/kg/day; in short: as §3
Rattus norvegicus [30] = assay: Amount of insulin in obese Zucker rats after 2 weeks of treatment at a dose of 10 mg/kg/day; in short: as §1
Rattus norvegicus [31] = assay: Amount of HDL-cholesterol in obese Zucker rats at pre-treatment at a dose of 100 mg/kg/day; in short: as §3
Rattus norvegicus [32] = assay: Amount of HDL-cholesterol in obese Zucker rats after 1 week of treatment at a dose of 3 mg/kg/day; in short: as §3
Rattus norvegicus [33] = assay: Amount of insulin in obese Zucker rats at pre-treatment at a dose of 3 mg/kg/day; in short: as §1
Rattus norvegicus [34] = assay: Amount of insulin in obese Zucker rats after 1 week of treatment at a dose of 3 mg/kg/day; in short: as §1
Rattus norvegicus [35] = assay: Amount of non-HDL-cholesterol in obese Zucker rats after 2 weeks of treatment at a dose of 30 mg/kg/day
In short: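 Female obese Zucker fatty rats [Crl:(Zuc)-faBR], 10–12 weeks old (400–500 g), on chow. Compound in 20% EtOH/80% PEG-200 (v/v) given by daily oral gavage. After a 6-h fast, serum was taken before dosing and at 7 days (orbital plexus), and at 14 days (cardiac puncture). Lipoprotein cholesterol came from Superose 6HR gel-filtration profiles × serum total cholesterol. Mean ± SEM.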

SMILES | Activity (Rattus norvegicus [1]) [ng/mL] | Activity (Rattus norvegicus [2]) [mg/dL] | Activity (Rattus norvegicus [3]) [mg/dL] | Activity (Rattus norvegicus [4]) [mg/dL] | Activity (Rattus norvegicus [5]) [mg/dL] | Activity (Rattus norvegicus [6]) [mg/dL] | Activity (Rattus norvegicus [7]) [mg/dL] | Activity (Rattus norvegicus [8]) [mg/dL] | Activity (Rattus norvegicus [9]) [mg/dL] | Activity (Rattus norvegicus [10]) [ng/mL] | Activity (Rattus norvegicus [11]) [ng/mL] | Activity (Rattus norvegicus [12]) [%] | Activity (Rattus norvegicus [13]) [mg/dL] | Activity (Rattus norvegicus [14]) [mg/dL] | Activity (Rattus norvegicus [15]) [ng/mL] | Activity (Rattus norvegicus [16]) [ng/mL] | Activity (Rattus norvegicus [17]) [mg/dL] | Activity (Rattus norvegicus [18]) [mg/dL] | Activity (Rattus norvegicus [19]) [mg/dL] | Activity (Rattus norvegicus [20]) [mg/dL] | also measured
CC(C)(CCCCCC(=O)CCCCCC(C)(C)C(=O)O)C(=O)O | 7.7 | 1.2 | 1.3 | 982 | 995 | 69 | 77 | 475 | 1119 | 10.1 | 8.1 | -30 | 28 | 117 | 11.9 | 7.3 | 29 | 120 | 0.88 | 141 | Activity (Rattus norvegicus [21]): 23 mg/dL; Activity (Rattus norvegicus [22]): 208 mg/dL; Activity (Rattus norvegicus [23]): 92 mg/dL; Activity (Rattus norvegicus [24]): 123 mg/dL; Activity (Rattus norvegicus [25]): 114 mg/dL; Activity (Rattus norvegicus [26]): 6.4 ng/mL; Activity (Rattus norvegicus [27]): 62 mg/dL; Activity (Rattus norvegicus [28]): 1.3 mg/dL; Activity (Rattus norvegicus [29]): 66 mg/dL; Activity (Rattus norvegicus [30]): 9.1 ng/mL; Activity (Rattus norvegicus [31]): 66 mg/dL; Activity (Rattus norvegicus [32]): 75 mg/dL; Activity (Rattus norvegicus [33]): 8.6 ng/mL; Activity (Rattus norvegicus [34]): 10 ng/mL; Activity (Rattus norvegicus [35]): 30 mg/dL
CC(C)(CCCCC(=O)CCCCC(C)(C)C(=O)O)C(=O)O | 8.5 | 1.6 | 1.5 | 1242 | 775 | 383 | 33 | 962 | 1333 | 8.4 | 0.058 | -33 | 29 | 99 | 8.1 | 8.6 | 43 | 113 | 1 | 68 | Activity (Rattus norvegicus [21]): 24 mg/dL; Activity (Rattus norvegicus [22]): 50 mg/dL; Activity (Rattus norvegicus [23]): 113 mg/dL; Activity (Rattus norvegicus [24]): 124 mg/dL; Activity (Rattus norvegicus [25]): 108 mg/dL; Activity (Rattus norvegicus [26]): 9 ng/mL; Activity (Rattus norvegicus [27]): 34 mg/dL; Activity (Rattus norvegicus [28]): 1.4 mg/dL; Activity (Rattus norvegicus [29]): 39 mg/dL; Activity (Rattus norvegicus [30]): 8.9 ng/mL; Activity (Rattus norvegicus [31]): 38 mg/dL; Activity (Rattus norvegicus [32]): 36 mg/dL; Activity (Rattus norvegicus [33]): 10.4 ng/mL; Activity (Rattus norvegicus [34]): 10.7 ng/mL; Activity (Rattus norvegicus [35]): 43 mg/dL
